# Tests used:
# [1] = ST_JUDE: Cytotoxicity using luciferase to measure ATP as an indicator of the viability of human Burkitt''s lymphoma lymphoblast cells (Raji); type: toxicity, cell-based
# [2] = test system: Plasmodium falciparum; assay: ST_JUDE: Cytotoxicity against Plasmodium falciparum K1; type: functional, organism-based
# Outline: (§1)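 Asexual P. falciparum grown in human erythrocytes, exposed to compounds for 72 h, and growth read as the DNA quantity in treated versus control cultures. Dose-response run at 12 concentrations from 10 μM to 5 nM.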
# [3] = test system: Plasmodium falciparum; assay: ST_JUDE: Cytotoxicity against Plasmodium falciparum 3D7; type: functional, organism-based; outline: as §1
# [4] = ST_JUDE: Cytotoxicity using luciferase to measure ATP as an indicator of the viability of human foreskin fibroblast cells (BJ); type: toxicity, cell-based
# [5] = test system: Plasmodium falciparum; assay: ST_JUDE: Plasmodium falciparum 3D7 EC50 (uM) as measured by SYBR green dye; type: functional, organism-based
# [6] = test system: Plasmodium falciparum; assay: ST_JUDE: Cytotoxicity against Plasmodium falciparum W2; type: functional, organism-based
# [7] = test system: Plasmodium falciparum; assay: ST_JUDE: Cytotoxicity against Plasmodium falciparum D10 transfected with yeast DHOD; type: functional, organism-based
# [8] = test system: Plasmodium falciparum; assay: ST_JUDE: Cytotoxicity against Plasmodium falciparum V1/S; type: functional, organism-based
# [9] = test system: Plasmodium falciparum; assay: ST_JUDE: Cytotoxicity against Plasmodium falciparum Dd2; type: functional, organism-based
# [10] = test system: Plasmodium falciparum; assay: ST_JUDE: Plasmodium falciparum K1 EC50 (uM) as measured by SYBR green dye; type: functional, organism-based
# [11] = test system: Plasmodium falciparum; assay: ST_JUDE: Cytotoxicity against Plasmodium falciparum SB-A6; type: functional, organism-based
# [12] = test system: Toxoplasma gondii; assay: ST_JUDE: Growth inhibition of to Toxoplasma gondii, in human U-2OS cells, as measured by luciferase.; type: functional, organism-based; conditions: RH, U2OS
# Outline: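 T. gondii parasites engineered to express luciferase; drug sensitivity read by luminescence.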
# [13] = ST_JUDE: Cytotoxicity using luciferase to measure ATP as an indicator of the viability of human epithelial hepatocellular carcinoma cells (HepG2); type: toxicity, cell-based
# [14] = test system: Leishmania major; assay: ST_JUDE: Cytotoxicity using Alamar Blue to measure viability of Leishmania major; type: functional, organism-based
# Outline: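 L. major promastigotes; drug susceptibility read with Alamar Blue.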
# [15] = test system: Trypanosoma brucei; assay: ST_JUDE: Cytotoxicity using luciferase to measure ATP as an indicator of the viability of Trypanosoma brucei; type: functional, organism-based
# [16] = ST_JUDE: Cytotoxicity using luciferase to measure ATP as an indicator of the viability of human epithelial embryonic kidney cells (HEK293); type: toxicity, cell-based
Compound,EC50 [1] [nM],EC50 [2] [nM],EC50 [3] [nM],EC50 [4] [nM],EC50 [5] [nM],EC50 [6] [nM],EC50 [7] [nM],EC50 [8] [nM],EC50 [9] [nM],EC50 [10] [nM],EC50 [11] [nM],EC50 [12] [nM],EC50 [13] [nM],EC50 [14] [nM],EC50 [15] [nM],EC50 [16] [nM]
O=C(Nc1cccc(Cl)c1N1CCOCC1)C(Cl)(Cl)Cl,> 30200,1400,1540,> 30200,8600,> 7760,3380,1080,2470,2980,2790,> 16600,> 30200,> 12900,> 29000,> 30200
COc1ccc(C2CC(=O)C3=C(C2)NC(=O)CC3c2ccc(C(F)(F)F)cc2)cc1OC (centres undefined),> 47500,1590,2150,> 47500,599,417,1110,1190,894,872,1090,> 26000,> 47500,> 20300,> 45500,> 47500
CCc1ccccc1NC(=O)C1c2ccccc2C(=O)N(CC(C)C)C1c1cccs1 (centres undefined),> 43000,1080,938,> 43000,511,679,1080,1150,1210,526,1010,> 23600,> 43000,> 18400,12900,> 43000
Cc1ccc(C)c(NC(=O)CC2C(=O)N(c3ccccc3)C(=S)N2Cc2ccco2)c1 (centres undefined),41000,2720,2510,> 44100,259,292,449,361,428,395,385,> 24100,> 44100,> 18900,> 42300,> 44100
Cc1oc2c(c1C(=O)NCCC(C)C)C(=O)c1ccccc1C2=O,> 42500,1170,1230,> 42500,7610,> 10900,842,> 10900,2340,424,1120,> 23300,> 42500,> 18200,2380,> 42500
CCN(CC)CCN1C(=O)c2ccccc2NC1c1ccc(Cl)cc1 (centres undefined),> 42900,1670,2180,> 42900,578,1950,1870,1140,1120,526,2000,> 23500,> 42900,> 18400,> 41100,> 42900
CCO/C(O)=C1\C(C)=NC2=C(C(=O)CC(c3ccc(OC)c(OC)c3)C2)C1c1ccccc1Cl (centres undefined),> 44600,91.3,70.2,> 44600,60.4,16.5,57.3,118,60.8,138,56.1,> 24400,> 44600,> 19100,9640,> 44600
CC(C)c1ccc(CNCC(O)c2ccccc2)cc1 (centres undefined),23200,992,2400,> 52900,1350,1680,4100,1150,2250,439,4300,> 29000,> 52900,> 22600,14400,34500
CCCCCOc1ccc(N(C(C)=O)C2=C(N3CCCCC3)C(=O)c3ccccc3C2=O)cc1,4100,129,193,> 29300,728,386,61.5,114,754,371,110,> 16100,9760,> 12600,4140,> 29300
C[N+](C)(C)c1nc(N2CCOCC2)nc(N(c2ccccc2)c2ccccc2)n1,10600,1510,396,> 42800,529,5820,880,1840,1300,1830,626,> 23500,> 42800,> 18300,5590,> 42800
Oc1ccc(Br)cc1CN1CCN(Cc2cccc(F)c2)CC1,> 31800,656,1560,> 31800,3510,1740,1500,723,1500,1300,1740,> 17400,> 31800,> 13600,25800,> 31800
Cc1ccc(C)c(N2CCN(Cc3cc(Cl)ccc3O)CC2)c1,> 35900,195,496,> 35900,724,1010,549,328,323,261,536,> 19700,> 35900,> 15400,> 34400,> 35900
CC(O)(c1ccc(Cl)cc1)C(CN1CCCCC1)c1ccccc1 (centres undefined),> 50600,652,2200,> 50600,916,7800,5330,1310,1260,267,4240,> 27700,> 50600,> 21600,24000,> 50600
CCCO/C(O)=C1\C(C)=NC2=C(C(=O)CC(c3ccc(OC)c(OC)c3)C2)C1c1cccc(Cl)c1 (centres undefined),> 37700,426,732,> 37700,536,586,330,518,1020,188,199,> 20700,> 37700,> 16200,5150,> 37700
CCCO/C(O)=C1\C(C)=NC2=C(C(=O)CC(c3ccc(OC)c(OC)c3)C2)C1c1ccccc1Cl (centres undefined),> 39100,37.1,75.2,> 39100,24.7,17,36.9,66,50,16.7,26.2,> 21400,> 39100,> 16700,9300,> 39100
CCO/C(O)=C1\C(C)=NC2=C(C(=O)CC(c3ccc(OC)c(OC)c3)C2)C1c1cccc(Cl)c1 (centres undefined),> 41900,487,831,> 41900,716,1800,531,902,1480,226,335,> 22900,> 41900,> 17900,16700,> 41900
Cc1cccc(N2CCN(Cc3ccccc3O)CC2)c1C,> 32700,355,976,> 32700,1070,951,813,403,626,531,29.5,> 17900,> 32700,> 14000,> 31300,> 32700
COC(=O)c1ccc(NC(=O)C2c3ccccc3C(=O)N(CC(C)C)C2c2cccs2)cc1 (centres undefined),> 38700,1520,1160,> 38700,998,> 9940,1360,1730,1250,1220,2260,> 21200,> 38700,> 16600,2330,> 38700
O=S(=O)(c1ccc(Cl)cc1)N1CCN(C(=S)NCc2ccco2)CC1,> 30100,1150,864,> 30100,1510,820,3490,2400,849,1270,4460,> 16500,> 30100,> 12900,24900,> 30100
